In the library only some 0.99% were active in any assay of this set; here they are far more common.
ABCB1 block: ABCB1 efflux pump inhibitors, primary screen, cell-based, multiplex, flow cytometry, ABCG2 counter-screen | ATP-dependent translocase ABCB1 (Homo sapiens), P08183 | CCRF-Adr cells, JC-1 efflux | inhibition, % at 6.6 µM | 0.067% of 190,000 active; in the data active means inhibition above about 40%;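 further: higher value means more JC-1 retained so stronger ABCB1 efflux block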
Target sequence (P08183 whole entry, looked up): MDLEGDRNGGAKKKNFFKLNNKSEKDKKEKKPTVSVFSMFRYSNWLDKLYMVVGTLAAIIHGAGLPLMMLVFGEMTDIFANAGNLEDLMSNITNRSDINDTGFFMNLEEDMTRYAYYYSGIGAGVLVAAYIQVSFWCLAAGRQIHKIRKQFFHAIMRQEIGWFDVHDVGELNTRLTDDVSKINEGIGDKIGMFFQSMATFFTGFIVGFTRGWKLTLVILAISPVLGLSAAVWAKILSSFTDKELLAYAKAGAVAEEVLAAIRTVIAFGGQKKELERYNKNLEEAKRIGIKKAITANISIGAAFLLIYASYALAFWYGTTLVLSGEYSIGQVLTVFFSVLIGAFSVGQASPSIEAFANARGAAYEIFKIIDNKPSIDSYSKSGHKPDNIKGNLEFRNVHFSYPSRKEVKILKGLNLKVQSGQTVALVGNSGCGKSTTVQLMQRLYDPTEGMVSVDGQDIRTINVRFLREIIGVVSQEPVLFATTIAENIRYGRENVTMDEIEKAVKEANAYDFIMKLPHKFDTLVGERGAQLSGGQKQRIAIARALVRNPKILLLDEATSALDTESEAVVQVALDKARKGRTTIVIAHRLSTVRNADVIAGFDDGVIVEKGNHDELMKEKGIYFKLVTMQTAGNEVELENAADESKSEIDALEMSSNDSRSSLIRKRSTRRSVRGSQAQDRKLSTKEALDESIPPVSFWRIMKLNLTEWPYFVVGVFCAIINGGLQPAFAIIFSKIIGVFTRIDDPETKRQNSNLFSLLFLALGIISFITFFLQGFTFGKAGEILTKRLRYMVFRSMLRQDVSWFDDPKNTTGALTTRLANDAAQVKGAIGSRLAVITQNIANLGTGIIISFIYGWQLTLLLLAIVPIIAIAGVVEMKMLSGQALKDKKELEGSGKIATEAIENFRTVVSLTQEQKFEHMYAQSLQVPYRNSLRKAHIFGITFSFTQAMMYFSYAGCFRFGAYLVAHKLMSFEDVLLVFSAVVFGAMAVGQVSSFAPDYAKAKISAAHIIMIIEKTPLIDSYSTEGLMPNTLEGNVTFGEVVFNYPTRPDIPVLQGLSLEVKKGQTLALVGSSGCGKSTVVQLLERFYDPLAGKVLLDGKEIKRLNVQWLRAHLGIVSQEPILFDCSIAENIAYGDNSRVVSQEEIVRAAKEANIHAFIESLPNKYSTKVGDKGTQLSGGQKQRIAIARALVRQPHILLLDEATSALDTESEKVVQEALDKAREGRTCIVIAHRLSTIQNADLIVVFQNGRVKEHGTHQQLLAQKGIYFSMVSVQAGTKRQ
DDE Tn7 FP inh: inhibitors of Tn7 peptide binding to fibrin DD(E), primary screen, biochemical, fluorescence polarization, human fibrin, Tn7 probe | AID 720508, 2013 | 0.13% of 370,000 active | Fibrinogen beta chain (Homo sapiens), P02675 | inhibition, % at 8.3 µM | FP displacement of FITC-Tn7 peptide from fibrin DD(E); 0% = median of compound wells per plate;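 active means inhibition above the mean of compounds falling within the control limits plus 3 SD of them, cut at about 14% in these data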
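Measure: % inhibition scaled between sample-field median and high-control FP; Test system: human fibrin DD(E); Quantity: 2 µM final DD(E) protein; Doses: one dose, 8.3 µM nominal; Schedule: compound with protein 10 min, then 3 h after probe, room temperature; Detection: fluorescence polarization; Medium: Tris buffer with calcium and detergent, pH 7.8.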
ABCG2 block: ABCG2 efflux pump inhibitors, primary screen, multiplex with ABCB1, IgMXP3 cells, flow cytometry. Broad substrate specificity ATP-binding cassette transporter ABCG2 (Homo sapiens), Q9UNQ0. JC-1 efflux. inhibition, % at 6.6 µM. 0.1% of 190,000 active. AID 1325, 2008;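 active means inhibition above 80%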
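Assay system – ABCG2 IgMXP3 and barcoded ABCB1 CCRF-Adr cell mix · Input – 3 million cells/mL in well · Reagent – JC-1 fluorescent substrate · Compound – single test compound dose, 6.6 µM final · Timing – 10 min exposure at 25 °C with rotation, no wash · Detection – flow cytometry of retained JC-1 fluorescence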
Insulin prom up: insulin promoter activators in MIN6 cells, imaging, high-content screening, mouse beta cells. 0.3% of 190,000 active. MIN6 insulin promoter-GFP reporter; stronger effect = higher value. AID 1625, 2009. z-score at 5 µM;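 active means z-score above 3 at 5 µM with at least 500 cells counted in the well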
GRK2 aptamer HTS: compounds blocking aptamer binding on GRK2 – biochemical, human GRK2, bead flow cytometry, HTS, primary screen. Beta-adrenergic receptor kinase 1 (Homo sapiens), P25098. FAM-aptamer displacement from GRK2. inhibition of aptamer binding, % at 10 µM. 0.59% of 330,000 active;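 active means inhibition of aptamer binding above 40%, roughly 3 SD of noise, on plates passing a quality check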;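 further: median bead fluorescence of bound FAM aptamer so fluorescent compounds give negative values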
DDE Tn6 FP inh: inhibitors of Tn6 peptide binding to fibrin DD(E), primary screen, biochemical, fluorescence polarization, human fibrin, Tn6 probe | Fibrinogen beta chain (Homo sapiens), P02675 | Fibrin DD(E) TRITC-Tn6 fluorescence polarization displacement | inhibition, % at 8.3 µM | 0.21% of 370,000 active | AID 720509, 2013;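 active means inhibition above a per-campaign cutoff: mean of compounds within control limits plus 3 SD, cut at about 15% in these data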
GRK2 CP1: GRK2 aptamer-displacing inhibitors, retest, confirmation, biochemical, cherry pick 1, bead flow cytometry | AID 504451, 2011 | shares compounds with GRK2 aptamer HTS | bead-bound GRK2, FAM-aptamer displacement | aptamer displacement, % at 10 µM | 4% of 2,000 active;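 active means aptamer displacement above 40%, near three times the noise of non-fluorescent compounds, on plates passing quality checks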;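 further: negative values mostly reflect intrinsic compound fluorescence rather than true enhancement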
Aptamer quench: fluorescent aptamer quenching in GRK2 counter-screen dose response | Fluorescent RNA aptamer beads, flow cytometry; stronger effect = higher value | AID 504521 | shares compounds with GRK2 aptamer HTS | 110 tested, under 10 active | fluorescence change (kMESF span), kMESF (test concentration not listed);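 active means compounds whose bead fluorescence drops by more than 37 kMESF across the dose range, marking them as dye quenchers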
Aptamer quench SP: aptamer fluorescence quenching in GRK2 counter-screen; shares compounds with GRK2 aptamer HTS; 2,000 tested, under 10 active; AID 504580; Carboxyfluorescein RNA aptamer on beads, flow cytometry quenching; stronger effect = lower value; fluorescence response (% of DMSO), % at 10 µM;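 active means compounds that quench the bead-bound fluorescent RNA probe, cutting fluorescence to under half of the solvent control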;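 further: counterscreen run without GRK2 so only probe quenching by compound is measured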
GRK2 CP2: GRK2 aptamer-displacing inhibitors, hit retest, confirmation, biochemical, cherry pick 2, bead flow cytometry. shares compounds with GRK2 aptamer HTS. bead-bound GRK2, FAM-aptamer displacement. inhibition of aptamer binding, % at 10 µM. 360 tested, under 10 active. AID 504782, 2011;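 active means inhibition of aptamer binding above 40%, about triple the noise seen with nonglowing compounds, on plates passing quality control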;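 further: negative values mostly come from compounds that fluoresce themselves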
FAM quench CP2: counter-screen for GRK2 binding hits: quenchers of fluorescent RNA aptamer. shares compounds with GRK2 aptamer HTS. carboxyfluorescein RNA aptamer beads, flow cytometry quenching; stronger effect = lower value. fluorescence response vs DMSO, % at 10 µM. 360 tested, under 10 active. AID 588494;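 active means response vs DMSO under 50%, meaning signal dropped by over half, treated as fluorescence quencher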;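 further: labelled aptamer on streptavidin beads without GRK2 as a quench counter-screen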
Numbers stand for hits; i = inactive; ? = inconclusive; nt = not tested or not shown.

SMILES	ABCB1 block	DDE Tn7 FP inh	ABCG2 block	Insulin prom up	GRK2 aptamer HTS	DDE Tn6 FP inh	GRK2 CP1	Aptamer quench SP	others
CC1CCCC(C)N1C(=O)COC(=O)/C=C/c1ccc(Br)o1 (centres undefined)	nt	i	nt	nt	43	i	i	i
COc1cccc(CC2(CO)CCCN(Cc3[nH]c4ccc(C)cc4c3C)C2)c1 (centres undefined)	i	i	i	i	i	i	i	i
CC1(C(=O)NS(=O)(=O)c2ccc(Cl)cc2)CCN1C(=O)CCc1ccc(Cl)cc1Cl (centres undefined)	nt	i	nt	nt	nt	i	nt	nt
COc1ccccc1NC(=O)Nc1ccc(NC(=O)c2ccccc2O)cc1	nt	i	nt	nt	92	i	i	i
Cc1oc(/C=N/NC(=O)CC2(C)OCCO2)cc1Br	i	i	i	i	i	i	i	i
O=C(NCCCc1ccccc1)O[C@@H]1CC[C@@]23CCCN2C(=O)CCC[C@H]3C1	nt	i	nt	nt	nt	i	nt	nt
COC(=O)[C@]12C[C@H](CC(=O)NCCCN3CCCC3=O)C(=O)N(Cc3ccc(Cl)cc3Cl)C1=C[C@H](C(C)(C)C)O[C@@H]2C	nt	i	nt	nt	nt	i	nt	nt
COc1ccc(-n2c(SCC(=O)Nc3ccccc3-c3ccccc3)nnc2-c2ccco2)cc1	nt	i	nt	nt	nt	i	nt	nt
Cc1ccc(C)n1-c1ccc(C(=O)NN=C2CCCC2)cc1	i	i	i	i	i	i	nt	nt
COc1ccccc1C(=O)NC1CCCCN(Cc2cccc(Cl)c2)C1=O (centres undefined)	nt	i	nt	nt	nt	i	nt	nt
Cc1ccsc1/C=N/NC(=O)CNC(=O)c1ccc(S(=O)(=O)N(C)C)cc1	i	i	i	i	i	i	nt	nt
CCCCCn1c(CN2CCCCC2CC)nc2c1c(=O)n(C)c(=O)n2C (centres undefined)	nt	i	nt	i	i	i	i	i
O=C1C2CC=CCC2C(=O)N1Cc1ccccc1Cl (centres undefined)	i	i	i	i	42.0	i	nt	nt	GRK2 CP2=i;FAM quench CP2=i
Cc1ccc(S(=O)(=O)N(C)CC(=O)O/N=C(\N)c2ccccn2)cc1	i	i	i	i	100	i	i	i
O=C(c1ccc(-n2cccc2)cc1)N1CCOCC1	i	i	i	i	i	i	nt	nt
COc1ccc(CNc2nc(SCC(=O)NCc3ccco3)nc3ccccc23)cc1	i	i	i	nt	i	i	nt	nt
CC(C)(CS(=O)(=O)[O-])NC(=O)CC[N+](C)(C)CCO	i	i	i	i	99	i	96	i	Aptamer quench=i
Cc1oc(-c2ccccc2F)nc1CN1CCC(C(=O)NC2CCCc3ccccc32)CC1 (centres undefined)	i	i	i	i	i	i	i	i
Cc1c(C(=O)Nc2ccc(F)cc2)oc2ccc(S(=O)(=O)N3CC(C)CC(C)C3)cc12 (centres undefined)	i	i	i	i	i	i	i	i
O=C(c1ccc(F)cc1)N1CCOCC1	i	i	i	i	50	i	i	i
O=C(CSc1nc2[nH]ncc2c(=O)n1-c1ccccc1Br)NCc1ccco1	i	i	i	i	i	i	nt	nt	GRK2 CP2=i;FAM quench CP2=i
O=C(Cn1cnc2scc(-c3cccc([N+](=O)[O-])c3)c2c1=O)NCc1ccco1	i	i	i	nt	88	i	i	i
CN(C)S(=O)(=O)c1ccc(Nc2nc(C3CC3)nc3c2nnn3Cc2ccccc2Cl)cc1	i	i	i	i	77	i	nt	nt	GRK2 CP2=i;FAM quench CP2=?
CN(Cc1ccccc1)C(=O)OCc1cn(Cc2cc(F)ccc2F)nn1	nt	i	nt	nt	nt	i	nt	nt
CC(C(=O)Nc1ccon1)N1C(=O)c2ccccc2S1(=O)=O (centres undefined)	nt	i	nt	nt	95.0	i	i	i
SMILES	ABCB1 block	DDE Tn7 FP inh	ABCG2 block	Insulin prom up	GRK2 aptamer HTS	DDE Tn6 FP inh	GRK2 CP1	Aptamer quench SP	others
CC1Sc2ccc(S(=O)(=O)CCC(=O)N3CCCC3)cc2NC1=O (centres undefined)	nt	i	nt	nt	i	i	nt	nt
Cn1c(=O)n(CCc2ccccc2)c(=O)c2c1ncn2Cc1ccccc1	i	i	i	i	74.0	i	i	i
CCS(=O)(=O)N1Cc2ccccc2CC1C(=O)OCC(=O)Nc1ccc(SC(F)F)cc1 (centres undefined)	i	i	i	i	i	i	nt	nt
COC(=O)[C@]12C[C@H](CC(=O)NCc3ccc(OC)c(OC)c3)C(=O)N(Cc3ccc(Cl)cc3Cl)C1=C[C@H](C(C)C)O[C@@H]2C1CC1	nt	i	nt	nt	nt	i	nt	nt
O=C(O)c1cccc(-n2cccc2/C=C/[N+](=O)[O-])c1	nt	i	nt	i	51.0	i	i	i
N/C(=N\NS(=O)(=O)c1ccccc1)c1ccccn1	nt	i	nt	nt	i	i	nt	nt
C[C@H](c1ccccc1)N1C[C@@H](COCc2ccccc2)Oc2cccc(N3CCCCC3)c2S1(=O)=O	nt	i	nt	nt	nt	i	nt	nt
O=C(COCc1ccccc1)N1CC[C@H]2[C@H](CCCN2Cc2cc(F)cc(F)c2)C1	nt	i	nt	nt	nt	i	nt	nt
O=Cc1ccc(OCC(=O)Nc2ccccc2-c2ccccc2)cc1	i	i	i	i	61	i	i	i
COc1ccc(OC(=O)c2cnn(-c3ccccc3)c2C)cc1	i	i	i	i	44	i	i	i
O=S(=O)(Nc1cccc(-c2cn3cccnc3n2)c1)c1ccccc1	i	i	i	i	i	i	nt	nt
CC(=O)Nc1ccc(OC(F)(F)C(F)C(F)(F)F)c(NC(C)=O)c1 (centres undefined)	i	i	i	nt	i	i	nt	nt
Cc1c(C(=O)O)cccc1-n1c(C)cc(/C=N/NC(=O)c2cc3ccccc3o2)c1C	i	i	i	i	50.0	i	i	i
